Test results published in ChEMBL document CHEMBL3124806, “Imidazopyridine-fused [1,3]-diazepinones: synthesis and antiproliferative activity” (Eur J Med Chem, 2014).
Calls of active or inactive are those of the source. No cut-off for these calls is given here.

Legend:
[1] = molecular target: Mitogen-activated protein kinase kinase kinase kinase 4 (Homo sapiens) (UniProt O95819); assay: Inhibition of human HGK at 10 uM
Method in brief: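 Kinase selectivity panel of 19 protein tyrosine kinases and 30 serine/threonine kinases, run by a contract lab (CEREP). Each compound was tested at a single dose of 10 μM in duplicate.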

MDA-MB-435 = assay: Induction of apoptosis in human MDA-MB-435 cells assessed as nuclei fragmentation at 5 uM after 20 hrs by Hoechst 33342 staining-based phase-contrast microscopy; format: functional, cell-based
T47D = assay: Cytotoxicity against human T47D cells after 48 hrs by SRB assay; format: functional
Method in brief: (§1)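 NCI-60 five-dose mode on the full human tumour line panel. Concentrations ran from 100 to 0.01 µM with 48 h continuous exposure. Growth was estimated by SRB protein staining against untreated controls, and IC50 values were derived from the dose–response.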

MDA-MB-231 = assay: Cytotoxicity against human MDA-MB-231 cells after 48 hrs by SRB assay; format: functional; conditions: MDA-MB-231, 48 h
Method in brief: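 NCI-60 five-dose screen: cells exposed continuously for 48 h across 100 to 0.01 µM. Growth or viability estimated by sulforhodamine B protein staining, read spectrophotometrically against untreated controls; IC50 taken from the dose-response.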

[2] = Cytotoxicity against human Hs578T cells after 48 hrs by SRB assay; format: functional; conditions: Hs-578T
Method in brief: (§2)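 NCI-60 five-dose testing, 100 to 0.01 µM, under a 48 h continuous-exposure protocol. Growth estimated by SRB protein assay, read spectrophotometrically against untreated controls; IC50 derived from the dose-response.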

UACC-62 = assay: Cytotoxicity against human UACC62 cells after 48 hrs by SRB assay; format: functional; conditions: UACC-62, 48 h; method in brief: as §1
HOP-92 = assay: Cytotoxicity against human HOP92 cells after 48 hrs by SRB assay; format: functional; conditions: HOP-92, 48 h; method in brief: as §2
HOP-62 = assay: Cytotoxicity against human HOP62 cells after 48 hrs by SRB assay; format: functional; conditions: HOP-62, 48 h; method in brief: as §2
[3] = read-out: LC50 (the source's name)

Sequence of Mitogen-activated protein kinase kinase kinase kinase 4 (Homo sapiens) (O95819 2-1239 limits assumed): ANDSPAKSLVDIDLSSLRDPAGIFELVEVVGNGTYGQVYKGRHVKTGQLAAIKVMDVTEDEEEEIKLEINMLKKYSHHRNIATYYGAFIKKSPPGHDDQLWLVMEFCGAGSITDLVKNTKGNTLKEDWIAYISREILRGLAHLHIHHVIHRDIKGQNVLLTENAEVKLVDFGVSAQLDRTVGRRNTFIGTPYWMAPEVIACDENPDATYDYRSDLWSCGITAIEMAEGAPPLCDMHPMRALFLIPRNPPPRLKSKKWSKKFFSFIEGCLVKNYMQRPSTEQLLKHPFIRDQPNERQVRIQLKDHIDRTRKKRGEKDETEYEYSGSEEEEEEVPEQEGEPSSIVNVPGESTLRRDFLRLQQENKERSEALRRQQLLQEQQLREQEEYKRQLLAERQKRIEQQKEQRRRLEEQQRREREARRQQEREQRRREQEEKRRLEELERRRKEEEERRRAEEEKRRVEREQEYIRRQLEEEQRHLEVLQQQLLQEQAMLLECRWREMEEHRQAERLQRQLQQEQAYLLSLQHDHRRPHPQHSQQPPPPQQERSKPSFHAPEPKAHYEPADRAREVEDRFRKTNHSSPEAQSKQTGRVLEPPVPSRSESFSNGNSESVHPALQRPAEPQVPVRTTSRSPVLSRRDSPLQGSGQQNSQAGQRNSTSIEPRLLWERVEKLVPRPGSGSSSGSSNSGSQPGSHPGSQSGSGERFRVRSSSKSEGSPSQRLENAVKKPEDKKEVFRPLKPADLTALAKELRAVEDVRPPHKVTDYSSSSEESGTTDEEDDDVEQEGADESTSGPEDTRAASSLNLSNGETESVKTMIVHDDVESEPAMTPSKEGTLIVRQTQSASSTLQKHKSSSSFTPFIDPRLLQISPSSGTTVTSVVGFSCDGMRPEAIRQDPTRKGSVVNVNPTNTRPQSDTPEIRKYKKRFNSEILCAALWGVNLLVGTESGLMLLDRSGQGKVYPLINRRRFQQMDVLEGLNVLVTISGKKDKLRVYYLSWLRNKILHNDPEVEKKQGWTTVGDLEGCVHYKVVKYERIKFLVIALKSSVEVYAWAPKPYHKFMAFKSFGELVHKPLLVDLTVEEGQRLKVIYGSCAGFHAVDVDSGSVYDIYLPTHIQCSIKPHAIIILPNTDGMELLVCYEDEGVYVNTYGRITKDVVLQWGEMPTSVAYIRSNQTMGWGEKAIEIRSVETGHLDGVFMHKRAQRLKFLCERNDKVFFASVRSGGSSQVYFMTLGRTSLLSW

C[C@@H]1NC(c2ccc(Br)cc2)=Nc2nc3ccccn3c2C1=O
inhibition [1]: 50%
Activity (MDA-MB-435): Active
GI50 (T47D): 46.2 µM
TGI (T47D): > 100 µM
CC50 (T47D; [3]): > 100 µM
GI50 (MDA-MB-231): 6.08 µM
TGI (MDA-MB-231): > 100 µM
CC50 (MDA-MB-231; [3]): > 100 µM
GI50 [2]: 2.81 µM
TGI [2]: 52 µM
CC50 [2, 3]: > 100 µM
GI50 (UACC-62): 4.35 µM
TGI (UACC-62): > 100 µM
CC50 (UACC-62; [3]): > 100 µM
GI50 (HOP-92): 1.16 µM
TGI (HOP-92): 22.9 µM
CC50 (HOP-92; [3]): > 100 µM
GI50 (HOP-62): 5.75 µM
TGI (HOP-62): > 100 µM
CC50 (HOP-62; [3]): > 100 µM
